According to ChEMBL document CHEMBL1139624, “Synthesis and evaluation of isatin derivatives as effective SARS coronavirus 3CL protease inhibitors” (Bioorg Med Chem Lett, 2005):

Tests used:
[1] = molecular target: Replicase polyprotein 1a (Severe acute respiratory syndrome-related coronavirus) (UniProt P0C6U8); experiment: In vitro percent inhibition against SARS coronavirus main protease (SARS CoV 3C-like protease) at 20 uM
Procedure, shortened: (§1)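 FRET assay with 50 nM 3CLpro preincubated 10 min at room temperature with inhibitor at 20 μM in pH 7.5 Tris–HCl/NaCl/EDTA/DTT/β-ME buffer. Percent inhibition was taken from the initial velocity.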

[2] = molecular target: T1, Replicase polyprotein 1a (Severe acute respiratory syndrome-related coronavirus, UniProt P0C6U8); experiment: In vitro inhibitory concentration against SARS coronavirus main protease (SARS CoV 3C-like protease)
[3] = molecular target: Replicase polyprotein 1a (Severe acute respiratory syndrome-related coronavirus) (UniProt P0C6U8); experiment: In vitro percent inhibition against SARS coronavirus main protease (SARS CoV 3C-like protease); conditions: concentration not given here; procedure, shortened: as §1
[4] = In vitro inhibitory concentration against Trypsin (serine protease)
Procedure, shortened: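 Trypsin counter-screen run with 9 nM enzyme and 200 μM substrate.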

[5] = molecular target: T1, Replicase polyprotein 1a; experiment: In vitro inhibitory concentration SARS coronavirus main protease (SARS CoV 3C-like protease)
[6] = In vitro inhibitory concentration against Papain (cysteine protease); parameters: species or system Carica papaya
[7] = molecular target: T1, Replicase polyprotein 1a; experiment: In vitro inhibitory concentration against SARS coronavirus main protease (SARS CoV 3C-like protease) at 20 uM; procedure, shortened: as §1

O=C(Nc1ccc(F)cc1)c1ccc(CN2C(=O)C(=O)c3cc(I)ccc32)s1
inhibition [1]: 46%

O=C1C(=O)N(Cc2cc3ccccc3s2)c2cccc(Cl)c21
IC50 [2]: 11.2 µM

Nc1ccc2c(c1)C(=O)C(=O)N2CC(=O)c1cc2ccccc2s1
inhibition [1]: 40%

Cc1noc(C)c1CN1C(=O)C(=O)c2cc(C#N)ccc21
IC50 [2]: 7.2 µM

O=C1C(=O)N(Cc2cc3ccccc3s2)c2c1cccc2[N+](=O)[O-]
IC50 [2]: 2 µM

O=C1C(=O)N(Cc2cc3ccccc3s2)c2ccc(F)cc21
IC50 [2]: 4.82 µM

Cc1noc(C)c1CN1C(=O)C(=O)c2cc(C(N)=O)ccc21
inhibition [1]: 25%

O=C(Nc1ccc(Cl)cc1)c1ccc(CN2C(=O)C(=O)c3cc(I)ccc32)s1
IC50 [2]: 12.6 µM

O=C1C(=O)N(Cc2ccc(C(=O)N3CCCCC3)s2)c2ccc(I)cc21
IC50 [2]: 17.5 µM

O=C1C(=O)N(Cc2cc3ccccc3o2)c2ccc(I)cc21
inhibition [3]: 13%

O=C1C(=O)N(C/C=C/c2cc3ccccc3s2)c2ccc(I)cc21
IC50 [2]: 23.5 µM

Nc1cccc2c1N(Cc1cc3ccccc3s1)C(=O)C2=O
inhibition [1]: 31%

O=C1C(=O)N(Cc2ccc(F)cc2Cl)c2ccc(I)cc21
IC50 [2]: 9.4 µM

COc1ccc2c(c1)C(=O)C(=O)N2Cc1cc2ccccc2s1
inhibition [1]: 27%

CC(C)NC(=O)c1ccc(CN2C(=O)C(=O)c3cc(I)ccc32)s1
inhibition [1]: 47%

Cc1cc2c(c([N+](=O)[O-])c1)N(CC(=O)c1cc3ccccc3s1)C(=O)C2=O
inhibition [1]: 40%

O=C1C(=O)N(Cc2cc3ccccc3s2)c2ccccc21
IC50 [2]: 13.1 µM

O=C1C(=O)N(Cc2cc3ccccc3o2)c2ccc([N+](=O)[O-])cc21
inhibition [1]: 24%

COc1ccc2c(c1)C(=O)C(=O)N2Cc1cc2ccccc2o1
inhibition [1]: 13%

O=C(Nc1ccc(F)cc1F)c1ccc(CN2C(=O)C(=O)c3cc(I)ccc32)s1
inhibition [1]: 32%

O=C1C(=O)N(Cc2cc3ccccc3s2)c2c(Br)cccc21
IC50 [4]: 362 µM
IC50 [5]: 0.98 µM
IC50 [6]: 103 µM

O=C1C(=O)N(CC2COc3ccccc3O2)c2ccc(I)cc21 (stereo not given)
IC50 [7]: 13.5 µM

O=C1C(=O)N(Cc2cc3ccccc3s2)c2c(Cl)ccc(Cl)c21
inhibition [1]: 46%

O=C(NC1CCCCC1)c1ccc(CN2C(=O)C(=O)c3cc(I)ccc32)s1
inhibition [1]: 36%

Cc1cc2c(c([N+](=O)[O-])c1)N(Cc1cc3ccccc3s1)C(=O)C2=O
inhibition [1]: 39%

O=C1C(=O)N(Cc2cc3ccccc3s2)c2ccc(I)cc21
IC50 [4]: 243 µM
IC50 [2]: 0.95 µM
IC50 [6]: 87.2 µM
